Results published in ChEMBL document CHEMBL1142096, “Reduced susceptibility of Haemophilus influenzae to the peptide deformylase inhibitor LBM415 can result from target protein overexpression due to amplified chromosomal def gene copy number” (2007).
In brackets after ≈: the same amount, converted by molar mass.

What was measured:
Assay type in all cases: functional
Haemophilus influenzae [1] = test: Antimicrobial activity against Haemophilus influenzae NB65044 by broth microdilution method
Summary of the method: (§1)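 MIC by CLSI broth microdilution, twofold serial dilutions in HTM broth.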

Haemophilus influenzae [2] = test: Antimicrobial activity against Haemophilus influenzae CDS01 mutant with acrB insertional inactivation by broth microdilution method; summary of the method: as §1
Haemophilus influenzae [3] = test: Antimicrobial activity against Haemophilus influenzae CDS23 mutant overexpressing Def by broth microdilution method; summary of the method: as §1
Haemophilus influenzae [4] = test: Antimicrobial activity against Haemophilus influenzae CDS40 mutant with acrB insertional inactivation by broth microdilution method; summary of the method: as §1

Compound	MIC (Haemophilus influenzae [1]) [µg/mL]	MIC (Haemophilus influenzae [2]) [µg/mL]	MIC (Haemophilus influenzae [3]) [µg/mL]	MIC (Haemophilus influenzae [4]) [µg/mL]
CCCC[C@H](CN(O)C=O)C(=O)N1CCC[C@H]1C(=O)Nc1ccc(F)c[n+]1[O-]	4 (≈ 10.1 µM)	0.25 (≈ 0.631 µM)	64 (≈ 161 µM)	4 (≈ 10.1 µM)
CN(C)[C@@H]1C(O)=C(C(N)=O)C(=O)[C@@]2(O)C(O)=C3C(=O)c4c(O)cccc4[C@@](C)(O)[C@H]3C[C@@H]12 [TETRACYCLINE]	0.5 (≈ 1.13 µM)	0.5 (≈ 1.13 µM)	0.5 (≈ 1.13 µM)	0.5 (≈ 1.13 µM)
CCC[C@@H]1C[C@@H](C(=O)N[C@@H]([C@H]2O[C@H](SC)[C@H](O)[C@@H](O)[C@H]2O)[C@H](C)Cl)N(C)C1 [CLINDAMYCIN]	8 (≈ 18.8 µM)	0.5 (≈ 1.18 µM)	4 (≈ 9.41 µM)	0.5 (≈ 1.18 µM)
